One assay has as its system HSCs. The note with it: clinical studies; cited from earlier work.
Assay [1] concerns CXCR4-dependent HIV-1 strains. The note with it: cited from earlier work.
The subject of a further assay is human CXCR4. Description: SDF-1α-induced phosphorylation of Akt and Erk in CXCR4-transfected CHO cells. The note with it: SDF-1α 12.5 nM. It is filed as cell-based. An outline of the steps: (§1)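 CHO cells were stably transfected with pcDNA3-hCXCR4 or pcDNA3-hCXCR7, selected in G418 (1.2 mg/mL) and single-cell cloned; the CXCR4 line was also FACS-sorted. After SDF-1α exposure, cells were lysed 30 min on ice (Tris/NaCl/EGTA/deoxycholate/Triton/SDS, pH 7.2, plus phosphatase/protease inhibitors). Blots: BCA-matched protein, 8% SDS-PAGE, nitrocellulose, primary antibodies overnight at 4°C, HRP secondary 1 h at room temperature, chemiluminescent detection.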

In assay [2] the test system is CXCR7. Nature of the assay: SDF-1α-induced phosphorylation of Akt and Erk in CXCR7-transfected CHO cells. The note with it: Western blotting; for effect on SDF-1α-induced Akt phosphorylation: peptides with SDF-1α. It is filed as cell-based, human. An outline of the steps: as §1
On the technique in general: In western blotting, separated proteins are transferred to a membrane and probed.

The subject of another assay is wild-type CHO cells. Nature of the assay: SDF-1α-induced phosphorylation of Akt in wild-type CHO cells. In kind it is cell-based, Chinese hamster. The note with it: SDF-1α 12.5 nM, Western blotting. An outline of the steps:
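Untransfected CHO cells were treated with SDF-1α (12.5 nM), then lysed 30 min on ice in pH 7.2 Tris/NaCl/EGTA/deoxycholate/Triton/SDS buffer with phosphatase/protease inhibitors. Lysates were cleared at 17,000 g, 15 min, 4°C. BCA-matched protein ran on 8% SDS-PAGE onto nitrocellulose, blocked with milk or BSA in TBST. Probing: primary overnight at 4°C, HRP secondary 1 h at room temperature, chemiluminescence.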

The test system of assay [3] is CXCR7. The note with it: cited from earlier work.
The subject of the next assay is C3H/HeJ mice. Description: Mobilization of hematopoietic progenitor cells to the blood. It is filed as in vivo, mouse. The note with it: subcutaneous, 1 h; for mobilization of BFU-E from the bone marrow to the blood / mobilization of CFU-GEMM from the bone marrow to the blood / mobilization of CFU-GM from the bone marrow to the blood: 7-day culture in MethoCult GF M3434; for mobilization of HPCs from the bone marrow to the peripheral blood: vs vehicle control (P < 0.01), monovalent peptide 37.5 and 150 mg/kg, bivalent peptide 57.5 and 230 mg/kg, mean of at least three independent experiments. An outline of the steps:
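C3H/HeJ mice received vehicle or peptide subcutaneously. After 1 h, peripheral blood was drawn into heparin-treated tubes and red cells were lysed with ammonium chloride. Cells were grown in MethoCult GF M3434 for 7 days in humidified 5% CO2. CFU-GM, BFU-E and CFU-GEMM colonies were counted.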

A further assay has as its system CXCR4. The settings on record: HEK293 cells that stably expressed CXCR4; cited from earlier work.
Where [4] appears, read: SDF-1α 12.5 nM, 5, 15, 30, 45, 60 minutes.

“Also recorded” adds a separate entry of the source.

For the molecule `c1cc(CN2CCCNCCNCCCNCC2)ccc1CN1CCCNCCNCCCNCC1` [AMD3100], the “mobilization of HSCs to the peripheral blood” value with HSCs is on record as “rapid mobilization of HSCs to the peripheral blood”.
“LGASWHRPDKCCLGYQKRPLPQVL LSSWYPTSQLCSKPGVIFLTKRGRQ VCADKSKDWVKKLMQQLPVTAR [vMIP-II]”: in assay [1] (vMIP-II binding to CXCR4 or CCR5), the “inhibition of HIV-1 entry” value is on record as “inhibitory effect on HIV-1 entry”.
SDF-1α: specific ligand of CXCR4: in the assay with human CXCR4 (Western blotting), the “induction of phosphorylation of Akt” value was “induced the phosphorylation of Akt and Erk significantly”; the “induction of phosphorylation of Erk” value was “induced the phosphorylation of Akt and Erk significantly”. Further, in the assay with CXCR7 [2] (setting [4]), the “induction of Akt phosphorylation” value is listed as “only Akt phosphorylation was observed consistently from 5 to 60 minutes; also recorded: only weak phosphorylation of Akt” and the “induction of Erk phosphorylation” value is recorded as “no phosphorylation changes were observed for Erk”. In the assay on wild-type CHO cells, the “induction of Akt phosphorylation” value is on record as “no changes in Akt phosphorylation”. Besides, in the assay on CXCR7 [3], the “affinity for CXCR7 compared with CXCR4” value is “higher”.
Turning to LGASWHRPDKCCLGYQKRPLPK [HC4319], in the assay with human CXCR4 (30 μM, bivalent vs monovalent), the “inhibitory effect on phosphorylation of Akt compared with DV1” value is recorded as “more potent inhibitory effect” and the “inhibitory effect on phosphorylation of Erk compared with DV1” value is recorded as “more potent inhibitory effect”. In addition, in the assay on CXCR7 [2], the “effect on SDF-1α-induced Akt phosphorylation” value is given as “little inhibitory effects; also recorded: little or no effect”. Besides, in the assay with C3H/HeJ mice, the “mobilization of BFU-E from the bone marrow to the blood” value was “strongly induced rapid mobilization”, the “mobilization of CFU-GEMM from the bone marrow to the blood” value is listed as “strongly induced rapid mobilization”, the “mobilization of CFU-GM from the bone marrow to the blood” value is listed as “strongly induced rapid mobilization” and the “mobilization of HPCs from the bone marrow to the peripheral blood” value is “strong mobilization of HPCs”. The “CXCR4 binding potency compared with the monomeric counterparts DV1 and DV3” value in the assay on CXCR4 was “much more potent”.
Consider LGASWHRPDKCCLGYQKRPLP [DV1], for which the “effect on SDF-1α-induced Akt phosphorylation” value in the assay with CXCR7 [2] was “slight effect; also recorded: little or no effect”. In the assay with CXCR7 [2] (listed as DV-1), the “effect on SDF-1α-induced Akt phosphorylation” value was “little inhibitory effects”. In addition, in the assay on C3H/HeJ mice, the “mobilization of BFU-E from the bone marrow to the blood” value is given as “strongly induced rapid mobilization”, the “mobilization of CFU-GEMM from the bone marrow to the blood” value is “strongly induced rapid mobilization”, the “mobilization of CFU-GM from the bone marrow to the blood” value is “strongly induced rapid mobilization” and the “mobilization of HPCs from the bone marrow to the peripheral blood” value is reported as “strong mobilization of HPCs”. The anti-HIV entry activity entry in assay [1] was “anti-HIV entry activity”.
Turning to LGASWHRPDK [DV3], the anti-HIV entry activity result in assay [1] is recorded as “anti-HIV entry activity”.

The record behind these values is article PMC6434473 (Cell Transplantation, 2018).
